What was measured:
Details in all cases: stereoisomer not certain
OR10H4 (Homo sapiens) = molecular target: T1, OR10H4 (Homo sapiens) (UniProt Q8NGA5)
T1 sequence (whole entry): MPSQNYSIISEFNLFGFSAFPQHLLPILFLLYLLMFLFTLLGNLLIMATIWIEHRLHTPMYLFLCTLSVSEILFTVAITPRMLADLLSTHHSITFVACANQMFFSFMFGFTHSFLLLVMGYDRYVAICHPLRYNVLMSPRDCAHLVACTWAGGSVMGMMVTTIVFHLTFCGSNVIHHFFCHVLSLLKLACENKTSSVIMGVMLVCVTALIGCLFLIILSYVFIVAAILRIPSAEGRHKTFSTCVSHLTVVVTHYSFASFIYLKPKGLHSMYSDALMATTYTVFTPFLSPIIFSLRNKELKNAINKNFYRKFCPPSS
In short: (§1)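 Each receptor–molecule pair is labelled responsive or non-responsive (inactive) according to whether the original authors judged the measured signal statistically different from baseline. The data were taken from the main text and supplementary material of published papers and checked for typos and inconsistencies. Assay methods differed by source, with transient luciferase assays in mammalian cell lines being common.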

OR10H5 (Homo sapiens) = molecular target: T2, OR10H5 (Homo sapiens) (UniProt Q8NGA6)
T2 sequence (whole entry): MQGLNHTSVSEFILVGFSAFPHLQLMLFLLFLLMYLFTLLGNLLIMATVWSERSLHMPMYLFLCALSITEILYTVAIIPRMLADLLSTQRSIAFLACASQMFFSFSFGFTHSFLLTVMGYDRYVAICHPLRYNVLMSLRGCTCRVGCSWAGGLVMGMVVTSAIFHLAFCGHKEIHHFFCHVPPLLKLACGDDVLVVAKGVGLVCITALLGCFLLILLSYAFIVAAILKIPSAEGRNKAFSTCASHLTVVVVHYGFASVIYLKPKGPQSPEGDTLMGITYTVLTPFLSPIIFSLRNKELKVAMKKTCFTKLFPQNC
In short: as §1

OR10J1 (Homo sapiens) = molecular target: T3, OR10J1 (Homo sapiens) (UniProt P30954)
T3 sequence (whole entry): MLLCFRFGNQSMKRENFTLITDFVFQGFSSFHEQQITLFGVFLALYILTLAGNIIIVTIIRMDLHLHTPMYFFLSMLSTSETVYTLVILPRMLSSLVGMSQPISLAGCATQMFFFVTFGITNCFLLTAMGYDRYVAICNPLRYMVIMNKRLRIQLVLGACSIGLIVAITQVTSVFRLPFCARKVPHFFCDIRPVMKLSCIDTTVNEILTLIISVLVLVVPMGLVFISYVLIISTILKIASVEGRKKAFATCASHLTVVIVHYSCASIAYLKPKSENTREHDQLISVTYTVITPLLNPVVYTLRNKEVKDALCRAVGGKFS
In short: as §1

OR10J3 (Homo sapiens) = molecular target: T4, OR10J3 (Homo sapiens) (UniProt Q5JRS4)
T4 sequence (whole entry): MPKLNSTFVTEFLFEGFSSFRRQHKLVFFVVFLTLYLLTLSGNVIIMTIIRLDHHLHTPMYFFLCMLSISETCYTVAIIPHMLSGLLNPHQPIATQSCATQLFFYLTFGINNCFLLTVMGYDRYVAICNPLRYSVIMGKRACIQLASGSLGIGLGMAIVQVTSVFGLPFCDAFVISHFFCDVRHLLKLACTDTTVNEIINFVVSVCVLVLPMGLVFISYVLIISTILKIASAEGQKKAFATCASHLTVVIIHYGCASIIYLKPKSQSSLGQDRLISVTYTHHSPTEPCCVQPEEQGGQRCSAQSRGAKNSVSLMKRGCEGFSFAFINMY
In short: as §1

OR10J5 (Homo sapiens) = molecular target: T5, OR10J5 (Homo sapiens) (UniProt Q8NHC4)
T5 sequence (whole entry): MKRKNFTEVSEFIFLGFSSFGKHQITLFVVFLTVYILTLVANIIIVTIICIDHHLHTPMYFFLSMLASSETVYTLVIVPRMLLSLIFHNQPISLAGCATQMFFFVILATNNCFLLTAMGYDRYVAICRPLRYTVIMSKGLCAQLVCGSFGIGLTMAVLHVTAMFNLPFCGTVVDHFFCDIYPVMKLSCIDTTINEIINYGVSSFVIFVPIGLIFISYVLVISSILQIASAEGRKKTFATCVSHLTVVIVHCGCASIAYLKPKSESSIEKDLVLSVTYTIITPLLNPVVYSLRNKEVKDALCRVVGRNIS
In short: as §1

OR10K1 (Homo sapiens) = molecular target: T6, OR10K1 (Homo sapiens) (UniProt Q8NGX5)
T6 sequence (whole entry): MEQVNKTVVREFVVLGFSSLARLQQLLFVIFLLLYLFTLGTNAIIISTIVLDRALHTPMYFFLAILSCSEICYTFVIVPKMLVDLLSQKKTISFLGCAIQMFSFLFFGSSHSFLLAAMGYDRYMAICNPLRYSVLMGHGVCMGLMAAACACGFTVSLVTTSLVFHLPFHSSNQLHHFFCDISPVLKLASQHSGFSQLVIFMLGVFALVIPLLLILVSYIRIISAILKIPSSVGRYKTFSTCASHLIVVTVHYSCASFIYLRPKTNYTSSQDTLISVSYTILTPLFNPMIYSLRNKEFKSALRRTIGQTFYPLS
In short: as §1

OR10P1 (Homo sapiens) = molecular target: T7, OR10P1 (Homo sapiens) (UniProt Q8NGE3)
T7 sequence (whole entry): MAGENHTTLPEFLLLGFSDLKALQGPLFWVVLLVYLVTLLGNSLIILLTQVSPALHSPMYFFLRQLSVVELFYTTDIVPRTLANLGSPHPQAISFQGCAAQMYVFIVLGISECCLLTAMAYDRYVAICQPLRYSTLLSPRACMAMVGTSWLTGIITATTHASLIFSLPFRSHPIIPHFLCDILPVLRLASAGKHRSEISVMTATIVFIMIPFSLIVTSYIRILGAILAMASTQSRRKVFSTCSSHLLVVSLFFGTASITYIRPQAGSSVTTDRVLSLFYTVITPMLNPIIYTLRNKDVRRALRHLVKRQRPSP
In short: as §1

OR10Q1 (Homo sapiens) = molecular target: T8, OR10Q1 (Homo sapiens) (UniProt Q8NGQ4)
T8 sequence (whole entry): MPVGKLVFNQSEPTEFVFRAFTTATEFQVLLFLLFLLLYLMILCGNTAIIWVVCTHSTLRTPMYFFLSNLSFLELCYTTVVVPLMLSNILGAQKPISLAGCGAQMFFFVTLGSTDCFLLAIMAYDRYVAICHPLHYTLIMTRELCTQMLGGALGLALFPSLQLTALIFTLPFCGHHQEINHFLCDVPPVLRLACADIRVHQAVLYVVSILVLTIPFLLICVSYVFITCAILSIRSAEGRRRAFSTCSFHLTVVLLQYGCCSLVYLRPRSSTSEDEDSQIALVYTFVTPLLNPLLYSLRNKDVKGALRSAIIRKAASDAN
In short: as §1

OR10R2 (Homo sapiens) = molecular target: T9, OR10R2 (Homo sapiens) (UniProt Q8NGX6)
T9 sequence (whole entry): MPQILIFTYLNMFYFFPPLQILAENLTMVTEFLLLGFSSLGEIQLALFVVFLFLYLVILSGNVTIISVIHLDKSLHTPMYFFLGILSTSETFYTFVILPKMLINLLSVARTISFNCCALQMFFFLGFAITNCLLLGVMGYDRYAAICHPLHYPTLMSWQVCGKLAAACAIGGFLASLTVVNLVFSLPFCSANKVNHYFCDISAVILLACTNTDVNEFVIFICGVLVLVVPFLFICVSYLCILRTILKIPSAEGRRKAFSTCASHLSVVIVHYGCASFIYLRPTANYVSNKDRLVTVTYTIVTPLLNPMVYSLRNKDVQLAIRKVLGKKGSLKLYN
In short: as §1

OR10S1 (Homo sapiens) = molecular target: T10, OR10S1 (Homo sapiens) (UniProt Q8NGN2)
T10 sequence (whole entry): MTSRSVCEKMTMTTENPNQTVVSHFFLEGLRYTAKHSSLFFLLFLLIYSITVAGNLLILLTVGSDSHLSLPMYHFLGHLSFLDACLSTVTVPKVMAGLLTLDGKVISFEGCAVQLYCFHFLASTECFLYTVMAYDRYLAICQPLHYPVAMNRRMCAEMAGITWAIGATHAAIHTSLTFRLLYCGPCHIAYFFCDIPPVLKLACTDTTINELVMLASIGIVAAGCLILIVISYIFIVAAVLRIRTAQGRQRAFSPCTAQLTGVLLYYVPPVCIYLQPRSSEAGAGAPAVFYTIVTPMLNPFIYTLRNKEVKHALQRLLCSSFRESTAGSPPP
In short: as §1

OR10T2 (Homo sapiens) = molecular target: T11, OR10T2 (Homo sapiens) (UniProt Q8NGX3)
T11 sequence (whole entry): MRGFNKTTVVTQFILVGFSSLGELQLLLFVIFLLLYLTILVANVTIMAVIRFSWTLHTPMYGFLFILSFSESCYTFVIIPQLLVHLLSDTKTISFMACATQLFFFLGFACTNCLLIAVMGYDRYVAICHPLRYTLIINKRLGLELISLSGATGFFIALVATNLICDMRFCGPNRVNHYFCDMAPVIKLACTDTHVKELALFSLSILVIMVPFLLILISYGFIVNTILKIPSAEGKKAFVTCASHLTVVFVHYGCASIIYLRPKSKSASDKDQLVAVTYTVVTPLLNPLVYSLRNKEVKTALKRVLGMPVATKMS
In short: as §1

OR10V1 (Homo sapiens) = molecular target: T12, OR10V1 (Homo sapiens) (UniProt Q8NGI7)
T12 sequence (whole entry): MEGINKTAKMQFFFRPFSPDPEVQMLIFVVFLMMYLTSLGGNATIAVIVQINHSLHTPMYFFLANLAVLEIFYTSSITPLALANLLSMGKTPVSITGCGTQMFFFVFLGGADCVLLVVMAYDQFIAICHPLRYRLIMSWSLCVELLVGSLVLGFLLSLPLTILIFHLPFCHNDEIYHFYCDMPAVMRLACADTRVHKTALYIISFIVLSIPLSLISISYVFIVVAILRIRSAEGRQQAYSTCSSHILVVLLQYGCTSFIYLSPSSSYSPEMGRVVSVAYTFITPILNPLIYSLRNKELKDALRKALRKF
In short: as §1

OR10W1 (Homo sapiens) = molecular target: T13, OR10W1 (Homo sapiens) (UniProt Q8NGF6)
T13 sequence (whole entry): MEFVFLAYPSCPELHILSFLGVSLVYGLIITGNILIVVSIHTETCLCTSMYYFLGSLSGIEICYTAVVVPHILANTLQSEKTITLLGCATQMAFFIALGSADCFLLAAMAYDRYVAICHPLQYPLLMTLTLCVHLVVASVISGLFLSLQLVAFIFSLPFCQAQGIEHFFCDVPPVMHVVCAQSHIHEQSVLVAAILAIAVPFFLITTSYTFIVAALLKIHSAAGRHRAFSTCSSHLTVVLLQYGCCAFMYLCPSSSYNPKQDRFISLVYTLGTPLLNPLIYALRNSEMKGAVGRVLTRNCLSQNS
In short: as §1

OR10X1 (Homo sapiens) = molecular target: T14, OR10X1 (Homo sapiens) (UniProt Q8NGY0)
T14 sequence (whole entry): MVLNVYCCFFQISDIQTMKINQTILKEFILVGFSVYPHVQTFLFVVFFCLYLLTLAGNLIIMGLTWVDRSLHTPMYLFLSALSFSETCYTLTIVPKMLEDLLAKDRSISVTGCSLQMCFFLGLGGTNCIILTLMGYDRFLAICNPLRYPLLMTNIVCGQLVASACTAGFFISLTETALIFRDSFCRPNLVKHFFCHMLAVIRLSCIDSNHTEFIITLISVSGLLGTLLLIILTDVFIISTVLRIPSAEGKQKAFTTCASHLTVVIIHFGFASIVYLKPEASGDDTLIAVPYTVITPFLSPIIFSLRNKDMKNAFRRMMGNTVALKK
In short: as §1

OR10Z1 (Homo sapiens) = molecular target: T15, OR10Z1 (Homo sapiens) (UniProt Q8NGY1)
T15 sequence (whole entry): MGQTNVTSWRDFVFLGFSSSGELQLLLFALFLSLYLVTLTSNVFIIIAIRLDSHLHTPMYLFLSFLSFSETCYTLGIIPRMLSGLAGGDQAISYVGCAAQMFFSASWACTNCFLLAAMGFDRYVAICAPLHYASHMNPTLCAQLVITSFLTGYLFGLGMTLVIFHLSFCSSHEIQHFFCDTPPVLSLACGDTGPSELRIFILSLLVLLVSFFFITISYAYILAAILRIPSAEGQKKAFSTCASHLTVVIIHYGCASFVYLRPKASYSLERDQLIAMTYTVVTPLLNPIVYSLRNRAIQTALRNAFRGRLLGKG
In short: as §1

OR11A1 (Homo sapiens) = molecular target: T16, OR11A1 (Homo sapiens) (UniProt Q9GZK7)
T16 sequence (whole entry): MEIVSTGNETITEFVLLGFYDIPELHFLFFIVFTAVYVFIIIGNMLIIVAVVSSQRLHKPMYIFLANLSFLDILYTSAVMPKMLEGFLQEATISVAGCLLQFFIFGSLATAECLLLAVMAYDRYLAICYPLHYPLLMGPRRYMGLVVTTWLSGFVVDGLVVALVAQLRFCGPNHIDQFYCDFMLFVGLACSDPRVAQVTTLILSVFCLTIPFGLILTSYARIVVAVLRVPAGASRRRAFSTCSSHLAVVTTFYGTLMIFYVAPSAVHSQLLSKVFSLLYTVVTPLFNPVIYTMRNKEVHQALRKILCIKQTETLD
In short: as §1

OR11G2 (Homo sapiens) = molecular target: T17, OR11G2 (Homo sapiens) (UniProt Q8NGC1)
T17 sequence (whole entry): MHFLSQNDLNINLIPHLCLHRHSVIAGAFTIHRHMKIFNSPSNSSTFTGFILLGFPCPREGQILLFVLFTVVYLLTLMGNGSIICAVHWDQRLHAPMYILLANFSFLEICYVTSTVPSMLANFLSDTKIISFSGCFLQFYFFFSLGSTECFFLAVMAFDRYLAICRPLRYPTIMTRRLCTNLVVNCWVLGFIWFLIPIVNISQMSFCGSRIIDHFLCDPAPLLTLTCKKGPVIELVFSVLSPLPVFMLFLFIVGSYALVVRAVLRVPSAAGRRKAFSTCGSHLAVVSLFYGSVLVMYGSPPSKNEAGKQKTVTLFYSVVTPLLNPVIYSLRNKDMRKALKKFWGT
In short: as §1

OR11H1 (Homo sapiens) = molecular target: T18, OR11H1 (Homo sapiens) (UniProt Q8NG94)
T18 sequence (whole entry): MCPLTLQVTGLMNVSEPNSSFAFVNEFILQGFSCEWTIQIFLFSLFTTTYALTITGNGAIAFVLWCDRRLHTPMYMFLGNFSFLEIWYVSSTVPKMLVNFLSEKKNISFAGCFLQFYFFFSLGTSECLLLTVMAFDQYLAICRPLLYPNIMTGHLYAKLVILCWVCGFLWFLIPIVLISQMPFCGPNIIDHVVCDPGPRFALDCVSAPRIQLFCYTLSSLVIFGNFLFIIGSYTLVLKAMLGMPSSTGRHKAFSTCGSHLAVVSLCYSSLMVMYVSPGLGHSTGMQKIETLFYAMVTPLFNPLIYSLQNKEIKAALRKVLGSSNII
In short: as §1

Measured: odorant receptor agonist call;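 further: active if original authors judged signal statistically different from baseline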

CC1=C(O)C(=O)OC1C (stereo not drawn)
inactive: all assays above
